Measured values taken from ChEMBL document CHEMBL1126637, “Dicarboxylate diamide dimercaptide (N2S2) technetium-99m complexes: synthesis and biological evaluation as potential renal radiopharmaceuticals” (J Med Chem, 1993).
Several values for one entry are separate records, joined by “and”; a condition that tells them apart may be missing. Equal entries are not always repeated.

Experiments:
[1] = species: Rattus norvegicus; assay: Biodistribution of the [99mTc] complex with OIH in rat intestine at 10 min postinjection (3-4 rats used); assay type: ADME, organism-based; settings: in vivo
Summary of the method: (§1)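 Male Sprague-Dawley rats (200-300 g), ketamine/xylazine anesthesia (80 mg/kg : 8 mg/kg), bladder cannulated with PE 50 tubing. Given iv via femoral vein 0.2 mL saline holding the 99mTc complex (20 µCi) co-injected with [131I]OIH (7 µCi). Percent injected dose per organ from comparing tissue radioactivity against dilutions of the injected dose, corrected for 131I spillover into the 99mTc channel; mean ±SD, 3-4 rats.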

[2] = species: Rattus norvegicus; assay: Biodistribution of the [99mTc] complex in rat intestines at 10 min postinjection (3-4 rats used); assay type: ADME, organism-based, Intestine; settings: in vivo; summary of the method: as §1
[3] = species: Rattus norvegicus; assay: Biodistribution of the [99mTc] complex in rat lung at 10 min postinjection (3-4 rats used); assay type: ADME, organism-based; settings: in vivo; summary of the method: as §1
[4] = species: Rattus norvegicus; assay: Biodistribution of the [99mTc] complex in rat spleen at 60 min postinjection (3-4 rats used); assay type: ADME, organism-based; settings: in vivo, 1 h; summary of the method: as §1
[5] = species: Rattus norvegicus; assay: Biodistribution of the [99mTc] complex in rat lung at 60 min postinjection (3-4 rats used); assay type: ADME, organism-based; settings: in vivo, 1 h; summary of the method: as §1
[6] = species: Rattus norvegicus; assay: Biodistribution of the [99mTc] complex with OIH in rat lung at 10 min postinjection (3-4 rats used); assay type: ADME, organism-based; settings: in vivo; summary of the method: as §1
[7] = species: Rattus norvegicus; assay: Biodistribution of the [99mTc] complex with OIH in rat muscle at 10 min postinjection (3-4 rats used); assay type: ADME, organism-based, Muscle tissue; settings: in vivo; summary of the method: as §1
[8] = species: Rattus norvegicus; assay: Biodistribution of the [99mTc] complex with OIH in rat blood at 60 min postinjection (3-4 rats used); assay type: ADME, organism-based; settings: in vivo, 1 h; summary of the method: as §1
[9] = species: Rattus norvegicus; assay: Biodistribution of the [99mTc] complex in rat liver at 10 min postinjection (3-4 rats used); assay type: ADME, organism-based; settings: in vivo; summary of the method: as §1
[10] = species: Rattus norvegicus; assay: Biodistribution of the [99mTc] complex in rat muscle at 60 min postinjection (3-4 rats used); assay type: ADME, organism-based, Muscle tissue; settings: in vivo, 1 h; summary of the method: as §1
[11] = species: Rattus norvegicus; assay: Biodistribution of the [99mTc] complex in rat kidney at 60 min postinjection (3-4 rats used); assay type: ADME, organism-based; settings: in vivo, 1 h; summary of the method: as §1
[12] = species: Rattus norvegicus; assay: Biodistribution of the [99mTc] complex in with OIH rat kidney at 60 min postinjection (3-4 rats used); assay type: ADME, organism-based; settings: in vivo, 1 h; summary of the method: as §1
[13] = species: Rattus norvegicus; assay: Biodistribution of the [99mTc] complex with OIH in rat heart at 10 min postinjection (3-4 rats used); assay type: ADME, organism-based; settings: in vivo; summary of the method: as §1
[14] = species: Rattus norvegicus; assay: Biodistribution of the [99mTc] complex in rat kidney at 10 min postinjection (3-4 rats used); assay type: ADME, organism-based; settings: in vivo; summary of the method: as §1
[15] = species: Rattus norvegicus; assay: Biodistribution of the [99mTc] complex with OIH in rat spleen at 10 min postinjection (3-4 rats used); assay type: ADME, organism-based; settings: in vivo; summary of the method: as §1
[16] = species: Rattus norvegicus; assay: Biodistribution of the [99mTc] complex with OIH in rat spleen at 60 min postinjection (3-4 rats used); assay type: ADME, organism-based; settings: in vivo, 1 h; summary of the method: as §1
[17] = species: Rattus norvegicus; assay: Biodistribution of the [99mTc] complex in rat blood at 10 min postinjection (3-4 rats used); assay type: ADME, organism-based; settings: in vivo; summary of the method: as §1
[18] = species: Rattus norvegicus; assay: Biodistribution of the [99mTc] complex with OIH in rat muscle at 60 min postinjection (3-4 rats used); assay type: ADME, organism-based, Muscle tissue; settings: in vivo, 1 h; summary of the method: as §1
[19] = species: Rattus norvegicus; assay: Biodistribution of the [99mTc] complex with OIH in rat intestine at 60 min postinjection (3-4 rats used); assay type: ADME, organism-based; settings: in vivo, 1 h; summary of the method: as §1
[20] = species: Rattus norvegicus; assay: Biodistribution of the [99mTc] complex in rat muscle at 10 min postinjection (3-4 rats used); assay type: ADME, organism-based, Muscle tissue; settings: in vivo; summary of the method: as §1
[21] = species: Rattus norvegicus; assay: Biodistribution of the [99mTc] complex with OIH in rat liver at 10 min postinjection (3-4 rats used); assay type: ADME, organism-based; settings: in vivo; summary of the method: as §1
[22] = species: Rattus norvegicus; assay: Percentage of counts in the pellet/total number of counts in both supernatant and pellet in rat plasma (n=3); assay type: functional
Summary of the method: (§2)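 Plasma from male cynomolgus monkey or male Sprague-Dawley rat blood (centrifuged 4000 rpm, 5 min). 99mTc complex in 50% ethanol/H2O (1 × 10^6 counts) incubated with 1 mL plasma at 37 °C for 30 min. Precipitation with 0.4 mL 10% trichloroacetic acid, centrifuged 4000 rpm 10 min, pellet washed twice with water. Bound = pellet counts/(pellet + supernatant + washes) counts; 3 determinations, mean ± SD.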

[23] = test system: Monkey; assay: Percentage of counts in the pellet/total number of counts in both supernatant and pellet in monkey plasma (n=3); assay type: functional, Cercopithecidae; summary of the method: as §2
[24] = species: Rattus norvegicus; assay: Biodistribution of the [99mTc] complex with OIH in rat lung at 60 min postinjection (3-4 rats used); assay type: ADME, organism-based; settings: in vivo, 1 h; summary of the method: as §1
[25] = species: Rattus norvegicus; assay: Biodistribution of the [99mTc] complex with OIH in rat kideny at 10 min postinjection (3-4 rats used); assay type: ADME, organism-based; settings: in vivo; summary of the method: as §1
[26] = species: Rattus norvegicus; assay: Biodistribution of the [99mTc] complex in rat intestines at 60 min postinjection (3-4 rats used); assay type: ADME, organism-based, Intestine; settings: in vivo, 1 h; summary of the method: as §1
[27] = species: Rattus norvegicus; assay: Biodistribution of the [99mTc] complex with OIH in rat heart at 60 min postinjection (3-4 rats used); assay type: ADME, organism-based; settings: in vivo, 1 h; summary of the method: as §1
[28] = species: Rattus norvegicus; assay: Biodistribution of the [99mTc] complex in rat liver at 60 min postinjection (3-4 rats used); assay type: ADME, organism-based; settings: in vivo, 1 h; summary of the method: as §1
[29] = species: Rattus norvegicus; assay: Biodistribution of the [99mTc] complex with OIH in rat liver at 60 min postinjection (3-4 rats used); assay type: ADME, organism-based; settings: in vivo, 1 h; summary of the method: as §1
[30] = species: Rattus norvegicus; assay: Biodistribution of the [99mTc] complex in rat heart at 10 min postinjection (3-4 rats used); assay type: ADME, organism-based; settings: in vivo; summary of the method: as §1
[31] = species: Rattus norvegicus; assay: Biodistribution of the [99mTc] complex in rat heart at 60 min postinjection (3-4 rats used); assay type: ADME, organism-based; settings: in vivo, 1 h; summary of the method: as §1
[32] = species: Rattus norvegicus; assay: Biodistribution of the [99mTc] complex in rat spleen at 10 min postinjection (3-4 rats used); assay type: ADME, organism-based; settings: in vivo; summary of the method: as §1
[33] = species: Rattus norvegicus; assay: Biodistribution of the [99mTc] complex in rat blood at 60 min postinjection (3-4 rats used); assay type: ADME, organism-based; settings: in vivo, 1 h; summary of the method: as §1
[34] = species: Rattus norvegicus; assay: Biodistribution of the [99mTc] complex with OIH in rat blood at 10 min postinjection (3-4 rats used); assay type: ADME, organism-based; settings: in vivo; summary of the method: as §1
[35] = test system: Monkey; assay: Percentage of counts in the pellet/total number of counts in both supernatant and pellet in monkey plasma; assay type: functional, Cercopithecidae; summary of the method: as §2
[36] = species: Rattus norvegicus; assay: Biodistribution of the [99mTc] complex with OIH in rat blood at 60 min postinjection (, 3-4 rats used); assay type: ADME, organism-based; settings: in vivo, 1 h; summary of the method: as §1
[37] = species: Rattus norvegicus; assay: Biodistribution of the [99mTc] complex with OIH in rat intestines at 60 min postinjection (3-4 rats used); assay type: ADME, organism-based, Intestine; settings: in vivo, 1 h; summary of the method: as §1
[38] = species: Rattus norvegicus; assay: Biodistribution of the [99mTc] complex with OIH in rat kidney at 60 min postinjection (3-4 rats used); assay type: ADME, organism-based; settings: in vivo, 1 h; summary of the method: as §1
[39] = species: Rattus norvegicus; assay: Percentage of counts in the pellet/total number of counts in both supernatant and pellet in rat plasma; assay type: functional; summary of the method: as §2
[40] = species: Rattus norvegicus; assay: Biodistribution of the [99mTc] complex with OIH in rat intestines at 10 min postinjection (3-4 rats used); assay type: ADME, organism-based, Intestine; settings: in vivo; summary of the method: as §1
[41] = species: Rattus norvegicus; assay: Biodistribution of the [99mTc] complex with OIH in rat spleen at 10 min postinjection (mean +/- SD, 3-4 rats used); assay type: ADME, organism-based; settings: in vivo; summary of the method: as §1
[42] = species: Rattus norvegicus; assay: Biodistribution of the [99mTc] complex with OIH in rat kidney at 10 min postinjection ( 3-4 rats used); assay type: ADME, organism-based; settings: in vivo; summary of the method: as §1

## COC(=O)C(CC(=O)NCCNC(=O)CC(SC(=O)c1ccccc1)C(=O)OC)SC(=O)c1ccccc1 (centres undefined)
[1]
  Injected dose: 1.6%
[2]
  Injected dose: 1.4%
[3]
  Injected dose: 1.1%
[4]
  Injected dose: 0.1%
[5]
  Injected dose: 0.7%
[6]
  Injected dose: 0.2%
[7]
  Injected dose: 7.9%
[8]
  Injected dose: 0.5%
[9]
  Injected dose: 5%
[10]
  Injected dose: 20.4%
[11]
  Injected dose: 1.9%
[12]
  Injected dose: 0.5%
[13]
  Injected dose: 0.1%
[14]
  Injected dose: 5.3%
[15]
  Injected dose: < 0.1%
[16]
  Injected dose: < 0.1%
[17]
  Injected dose: 26.2%
[18]
  Injected dose: 1.6%
[19]
  Injected dose: 1.6%
[20]
  Injected dose: 22.8%
[21]
  Injected dose: 3.3%
[22]
  Activity: 22%
[23]
  Activity: 26.5%
[24]
  Injected dose: < 0.1%
[25]
  Injected dose: 9.9%
[26]
  Injected dose: 1.7%
[27]
  Injected dose: < 0.1%
[28]
  Injected dose: 3%
[29]
  Injected dose: 0.5%
[30]
  Injected dose: 0.4%
[31]
  Injected dose: 0.3%
[32]
  Injected dose: 0.2%
[33]
  Injected dose: 15.2%
[34]
  Injected dose: 4.4%

## CCOC(=O)C(SC(=O)c1ccccc1)C(=O)NCCNC(=O)C(SC(=O)c1ccccc1)C(=O)OCC (centres undefined)
[2]
  Injected dose: 1.6%
[3]
  Injected dose: 0.9%
[4]
  Injected dose: 0.1%
[5]
  Injected dose: 0.7%
[9]
  Injected dose: 4.9%
[10]
  Injected dose: 21.5%
[11]
  Injected dose: 4%
[14]
  Injected dose: 6%
[16]
  Injected dose: 0.9% and 0.2% and 0.4% and 2% and 1.6% and < 0.1%
[17]
  Injected dose: 24%
[20]
  Injected dose: 23.6%
[22]
  Activity: 21.4%
[23]
  Activity: 21.9%
[26]
  Injected dose: 1.3%
[28]
  Injected dose: 5%
[30]
  Injected dose: 0.4%
[31]
  Injected dose: 0.2%
[32]
  Injected dose: 0.2%
[33]
  Injected dose: 13.1%

## [sequence]
[22]
  Activity: 30.3%
[23]; Cercopithecidae
  Activity: 35.2%

## COC(=O)CC(SC(=O)c1ccccc1)C(=O)NCCNC(=O)C(CC(=O)OC)SC(=O)c1ccccc1 (centres undefined)
[2]
  Injected dose: 1.7%
[3]
  Injected dose: 1.2%
[4]
  Injected dose: 0.1%
[5]
  Injected dose: 0.7%
[6]
  Injected dose: 0.3%
[7]
  Injected dose: 9.9%
[35]
  Activity: 26.2%
[36]
  Injected dose: 0.6%
[37]
  Injected dose: 0.8%
[9]
  Injected dose: 5%
[10]
  Injected dose: 21.1%
[11]
  Injected dose: 2.1%
[13]
  Injected dose: < 0.1%
[14]
  Injected dose: 4.3%
[38]
  Injected dose: 0.6%
[16]
  Injected dose: < 0.1%
[17]
  Injected dose: 26.7%
[18]
  Injected dose: 1.6%
[39]
  Activity: 31.1%
[20]
  Injected dose: 26.9%
[21]
  Injected dose: 2.5%
[40]
  Injected dose: 1.4%
[24]
  Injected dose: < 0.1%
[26]
  Injected dose: 1.3%
[27]
  Injected dose: < 0.1%
[41]
  Injected dose: 0.1%
[28]
  Injected dose: 3.1%
[29]
  Injected dose: 0.3%
[42]
  Injected dose: 6.9%
[30]
  Injected dose: 0.4%
[31]
  Injected dose: 0.2%
[32]
  Injected dose: 0.3%
[33]
  Injected dose: 16.4%
[34]
  Injected dose: 5.3%
